This is a sample that favours compounds with a hit; in the whole collection about 3.6% have one here.
NadD inh: NadD (S. aureus) enzyme inhibition; purified NadD enzyme, colorimetric absorbance read-out; inhibition, % at 20 µM; 0.78% of 360,000 active; in the data active means inhibition above about 26%
NR3A LBD binder: modulates the human NR3A ligand-binding domain; NR3A LBD differential scanning fluorimetry, Tm shift; 0% = protein alone, 100% = glycine-bound protein; 2.5% of 340,000 active; Tm shift relative to glycine control, % at 25 µM; AID 1259313;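 active means melting temperature shift of at least 10% of the positive control shift, at one fixed dose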
SENP1 inh: blocks the human SENP1 SUMO protease catalytic domain; Q9P0U3; recombinant SENP1 catalytic domain, CyPet-SUMO1-YPet FRET cleavage; inhibition, % at 10 µM; 0.21% of 360,000 active;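 active means inhibition at least 30% at 10 µM, raw YFP signal under a set limit, fluorescence ratio 0.5 to 1.5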
Target sequence (Q9P0U3 419-644 limits assumed): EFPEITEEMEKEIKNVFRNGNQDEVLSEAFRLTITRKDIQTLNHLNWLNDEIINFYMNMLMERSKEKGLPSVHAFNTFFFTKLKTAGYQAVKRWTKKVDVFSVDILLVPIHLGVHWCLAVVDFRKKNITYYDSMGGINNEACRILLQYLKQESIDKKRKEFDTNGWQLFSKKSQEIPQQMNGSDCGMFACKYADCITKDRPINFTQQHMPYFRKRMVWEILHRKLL
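System: Recombinant human SENP1 catalytic domain, His6-tagged | Incubation: Enzyme reaction for 50 min at room temperature, dark | Medium: Tris pH 8 with BME, BSA, NP40 and catalase | Also added: 25 nM SUMO1 FRET substrate | Compound: 10 µM single point, 0.5% DMSO | Measured by: FRET fluorescence in CFP and YFP emission channels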
UCH37 DUB inh: human UCH37 deubiquitinating enzyme inhibition. Q9Y5K5. purified proteasome/UCH37, Ub-AMC cleavage fluorescence. inhibition, % (test concentration not listed). 0.33% of 330,000 active. AID 588478;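 active means mean inhibition over replicate wells above about 20%, limit read from the data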
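assay system = human UCH37 enzyme supplied as purified proteasome complex | amount = proteasome at 0.15 nM in the dispensed enzyme solution | schedule = 30 min compound-proteasome preincubation then 25 min substrate reaction, room temperature | measured by = fluorescence, ex 355 nm, em 460 nm | benchmarks = no-proteasome wells (full inhibition) and compound-free wells (no inhibition)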
ATG4B inh: ATG4B (human) cysteine protease inhibition. Q9Y4P1. ATG4B cleavage of LC3-PLA2, NBD-HPC fluorescence, 1 h. inhibition, % at 8.33 µM. 0.51% of 340,000 active; in the data active means inhibition above about 40%
ATG4B conf: ATG4B (human) inhibition, single-dose confirmed. shares compounds with ATG4B inh. ATG4B protease fluorescent substrate cleavage assay. inhibition, % at 8.33 µM. 92% of 320 active. AID 504757; in the data active means inhibition above about 39%
PLA2 ctr: counter-screen for ATG4B inhibitors: human phospholipase A2 | shares compounds with ATG4B inh | purified PLA2, NBD-C6-HPC fluorescence, 45 min | inhibition, % at 8.33 µM | 66% of 1,600 active | AID 588402; in the data active means inhibition above about 50%
Target sequence (P04054 whole entry, looked up): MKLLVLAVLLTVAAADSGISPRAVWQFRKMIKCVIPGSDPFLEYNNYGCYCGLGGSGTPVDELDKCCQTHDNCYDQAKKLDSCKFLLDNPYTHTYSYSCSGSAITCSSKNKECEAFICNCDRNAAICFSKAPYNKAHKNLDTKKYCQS
Numbers stand for hits.

What do the screens show for `S=c1[nH]nc(-c2ccccn2)n1N=Cc1cccc2ccccc12`?
UCH37 DUB inh: inactive

Results for CC1=NN(c2ccc(C)cc2)C(=O)/C1=C/c1ccc(-c2cc([N+](=O)[O-])ccc2O)o1 ?
NadD inh: inactive; NR3A LBD binder: inactive; SENP1 inh: inactive; UCH37 DUB inh: inactive; ATG4B inh: inactive

What do the screens show for `CC(=NOC(=O)c1c(-c2c(Cl)cccc2Cl)noc1C)c1cnccn1`?
UCH37 DUB inh: inactive

What do the screens show for `COc1ccc(-c2cc(-c3ccccc3)nc(SC(C)C(=O)O)c2C#N)cc1` (configuration not stated)?
NadD inh: inactive; NR3A LBD binder: inactive; SENP1 inh: inactive; UCH37 DUB inh: inactive; ATG4B inh: inactive

How did CC(C)NC(=S)NN=Cc1c[nH]c2ccccc12 do in these assays?
UCH37 DUB inh: inactive

How did CC(=O)Nc1ccc(S(=O)(=O)NCCC(=O)Nc2ccc(C)c(Cl)c2)cc1 do in these assays?
NadD inh: inactive; NR3A LBD binder: inactive; SENP1 inh: inactive; UCH37 DUB inh: inactive; ATG4B inh: inactive

Results for Cc1cccc2cc(CN(Cc3cccs3)Cc3nnnn3Cc3ccccc3)c(=O)[nH]c12 ?
NadD inh: inactive; NR3A LBD binder: inactive; SENP1 inh: inactive; UCH37 DUB inh: inactive; ATG4B inh: 48.6; PLA2 ctr: 61.8

Results for Cc1csc(SCc2nnc(-c3ccccc3Br)o2)n1 ?
NadD inh: inactive; SENP1 inh: inactive; UCH37 DUB inh: inactive; ATG4B inh: inactive

Results for Cc1ccc(C(C)C)c(OCC(=O)Nc2ccccc2N2CCN(C)CC2)c1 ?
NadD inh: inactive; NR3A LBD binder: inactive; SENP1 inh: inactive; UCH37 DUB inh: inactive; ATG4B inh: 54.4; PLA2 ctr: 66.3

Results for Fc1ccc(-c2cnn3c(-c4ccncc4)ccnc23)cc1 ?
NadD inh: inactive; NR3A LBD binder: inactive; SENP1 inh: inactive; UCH37 DUB inh: inactive; ATG4B inh: inactive

What do the screens show for `COc1cc(C=NNC(=O)c2ccc(Cl)c(S(N)(=O)=O)c2)ccc1OCC(N)=O`?
UCH37 DUB inh: inactive

What do the screens show for `c1ccc(-c2ccc(-c3cnc4n3CCCCC4)cc2)cc1`?
NadD inh: inactive; NR3A LBD binder: inactive; SENP1 inh: inactive; UCH37 DUB inh: inactive; ATG4B inh: 52.4; PLA2 ctr: 58.9

What do the screens show for `CC1=Nc2cc(C(=O)N3CCCCC3)ccc2Sc2ccc(C)cc21`?
NadD inh: inactive; NR3A LBD binder: inactive; SENP1 inh: inactive; UCH37 DUB inh: inactive; ATG4B inh: 52; PLA2 ctr: inactive

How did Cc1cccc(N2CCN(C(=O)C3CCN(c4ncnc5c4nc4n5CCCCC4)CC3)CC2C)c1 (configuration not stated) do in these assays?
NadD inh: inactive; NR3A LBD binder: inactive; SENP1 inh: inactive; UCH37 DUB inh: inactive; ATG4B inh: 47; ATG4B conf: 63; PLA2 ctr: inactive

Results for Cc1nn(-c2ccccc2)cc1/C=N/NC(N)=S ?
NadD inh: inactive; NR3A LBD binder: inactive; SENP1 inh: inactive; ATG4B inh: inactive

Results for COc1ccc(/C=C2/C(=O)N(c3nc4ccccc4s3)N=C2CSc2ccc(Cl)cc2)cc1 ?
NadD inh: 73; NR3A LBD binder: inactive; SENP1 inh: inactive; UCH37 DUB inh: inactive; ATG4B inh: 56; PLA2 ctr: inactive

What do the screens show for `COc1ccc2cc(CN(Cc3cccs3)Cc3nnnn3Cc3ccccc3)c(=O)[nH]c2c1`?
NadD inh: inactive; NR3A LBD binder: inactive; SENP1 inh: inactive; UCH37 DUB inh: inactive; ATG4B inh: 51.1; PLA2 ctr: 53.7

Results for Cc1ccc(S(=O)(=O)NCCC(=O)Nc2ccncc2)cc1C ?
NadD inh: inactive; NR3A LBD binder: inactive; SENP1 inh: inactive; UCH37 DUB inh: inactive; ATG4B inh: inactive

Results for NC(=O)c1ccc(C(F)(F)F)n(Cc2cccc(Cl)c2)c1=O ?
NadD inh: inactive; NR3A LBD binder: inactive; SENP1 inh: inactive; UCH37 DUB inh: inactive; ATG4B inh: 45; ATG4B conf: 64; PLA2 ctr: inactive

Results for CCCCOc1ccc(C(=S)N2CCC(C(N)=O)CC2)cc1 ?
NadD inh: inactive; NR3A LBD binder: inactive; SENP1 inh: inactive; UCH37 DUB inh: inactive; ATG4B inh: 82; PLA2 ctr: 84

Compound activity (PubChem)
